# Published values pooled from the literature.
# Compare with care: the assays were run in different laboratories.
# BTK: Tyrosine-protein kinase BTK (BTK, Homo sapiens, UniProt Q06187)
target,test,setting,endpoint,result,SMILES
BTK,"enzyme activity, inhibitor, mobility shift",100 pM,inhibition,> 50%,[2H]c1cc(C)c(NC(=O)c2cnc(Nc3cc(N4CCCCC4)nc(C)n3)s2)c(Cl)c1
"[Pyruvate dehydrogenase (acetyl-transferring)] kinase isozyme 1, mitochondrial (PDK1, Homo sapiens, UniProt Q15118)","enzyme activity, inhibitor","0.1 µM, lysate",inhibition,-15.2%,Cc1cc(O)c(-c2ccc([C@@H](C)CN(C)C)cc2)c2c1[nH]c(=O)c1sccc12
BTK,"enzyme activity, inhibitor, mobility shift",1 nM,inhibition,72%,Cc1nc(Nc2ncc(C(=O)Nc3c(C)cccc3Cl)s2)cc(N2CC[C@H](O)C2)n1
"Caspase-8 (CASP8, Homo sapiens, UniProt Q14790)","enzyme activity, inhibitor",,kinact/KI,2.74e+06 M⁻¹ s⁻¹,C[C@H](NC(=O)C(=O)Nc1ccccc1C(C)(C)C)C(=O)N[C@@H](CC(=O)O)C(=O)COc1c(F)c(F)cc(F)c1F
"Mast/stem cell growth factor receptor Kit (KIT, Homo sapiens, UniProt P10721, T670I/V559D)","binding, competition with immobilised ligand",0.5 µM,remaining binding,79%,CCCCC(=O)Nc1ccc(-c2ccc3ncn(CCC)c(=O)c3c2)cn1
BTK,"enzyme activity, inhibitor, mobility shift",1 nM,inhibition,56%,Cc1nc(Nc2ncc(C(=O)Nc3c(C)cccc3Cl)s2)cc(N2CCCCC2)n1
"D(4) dopamine receptor (DRD4, Homo sapiens, UniProt P21917, del265-296)","ligand displacement, radioligand",10 µM,inhibition,< 50%,NC/C(=C\F)COc1cccc(Cn2c(=S)[nH]c(=O)c3[nH]cnc32)c1
BTK,"enzyme activity, inhibitor, mobility shift",1 nM,inhibition,52%,[2H]c1cc(C)c(NC(=O)c2cnc(Nc3cc(N4CC[C@@H](N)C4)nc(C)n3)s2)c(Cl)c1
"RAC-beta serine/threonine-protein kinase (AKT2, Homo sapiens, UniProt P31751)","enzyme activity, inhibitor",0.1 µM,remaining activity,113%,Cc1cc(-c2ccnc3[nH]cc(F)c23)cc(F)c1[C@@]1(O)[C@H](C)CN(C(=O)CN)C[C@@H]1C
"Atypical kinase COQ8A, mitochondrial (COQ8A, Homo sapiens, UniProt Q8NI60)","cell-free assay, competition with immobilised ligand",25 µM,remaining binding,96%,N#Cc1ccc(NC(=O)Nc2ccccc2)cc1
"D(4) dopamine receptor (DRD4, Homo sapiens, UniProt P21917)","ligand displacement, radioligand","1 µM, cell membranes",inhibition,-12.4%,CN(C)CCOC(=O)COc1ccc(Cl)cc1
"Mitogen-activated protein kinase 12 (MAPK12, Homo sapiens, UniProt P53778)","enzyme activity, inhibitor",0.2 µM,inhibition,1.88%,C#Cc1cc(-c2cc(Nc3nc(N[C@@H](C)c4ccc(F)cn4)ncc3Cl)n[nH]2)ccc1C=O
BTK,binding,1 µM,remaining binding,96%,COc1ccc2oc(-c3ccc4nc(N)oc4c3)c/c(=N\c3ccccc3NC(=O)CCN)c2c1
"Serine/threonine-protein kinase Nek11 (NEK11, Homo sapiens, UniProt Q8NG66)",binding,0.1 µM,remaining binding,95%,C1=C/COCc2cc(ccc2OCCN2CCCC2)Nc2nccc(n2)-c2cccc(c2)COC/1
